From PubChem
Compounds with a hit are over-represented: about 1.6% of the library has one in this group of screens.
SKN-1 inh: suppressors of acrylamide-induced Pgst-4::GFP reporter in worms, primary screen, SKN-1 inhibitor project, whole organism, uHTS, GFP/RFP fluorescence ratio, strain VP596; C. elegans VP596 Pgst-4::GFP/RFP ratio, 24 h; 0.49% of 360,000 active; inhibition, % at 21.8 µM;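 active means interference check ratio from 0.5 to 1.5 plus GFP to RFP signal ratio inhibition reaching or exceeding a fixed threshold, cut at about 30% in these data, passing the limit was not always enough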
p-CIP stab down: p/CIP-EGFP fusion destabilizers, primary screen, fluorescence, F442A cells; 0.01% of 290,000 active; 16 h; decrease of EGFP signal, % at 10 µM;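 active means EGFP signal decrease of at least 30% at 10 µM or well 3 SD below plate mean, unless failing retest; inactive means the rest, including hits failing retest or dose response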
MsrA inh: bovine MsrA enzyme inhibitors, primary screen, biochemical, absorbance, HTS; 0.75% of 360,000 active; purified bovine MsrA, absorbance read-out; Methionine sulfoxide reductase A (Bos taurus); inhibition, % at 15.5 µM;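 further: 0% = vehicle wells with enzyme and 100% = reference inhibitor wells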
MsrA act: bovine MsrA enzyme activators, primary screen, biochemical, absorbance, HTS | Methionine sulfoxide reductase A (Bos taurus) | purified bovine MsrA, absorbance read-out | activation, % at 10.6 µM | 0.3% of 360,000 active | AID 602163, 2012; in the data active means activation above about 7.5%;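 further: 0% = vehicle and 100% = reference activator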
MT1-MMP act inh: blockers of MT1-MMP proenzyme processing, primary screen, HT1080 RFP-PRO-GFP cells, GFP/RFP fluorescence; Matrix metalloproteinase-14 (Homo sapiens), P50281; GFP/RFP ratio fluorescence, overnight; percent of plate control window, DMSO zero; GFP/RFP ratio change, % at 20 µM; 0.061% of 360,000 active;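 active means GFP/RFP ratio change of at least 30% with cell ATP level not reduced by more than half and red fluorescence within 50% of control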
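Assay system: RFP-PRO-GFP reporter HT1080 cells; read-out basis: GFP/RFP fluorescence ratio; benchmarks: DMSO wells and RFP-L50D-GFP cells; doses: 20 µM single dose, 1% DMSO; schedule: overnight cell settling, then overnight compound exposure, 37 °C, 5% CO2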
MsrA conf: bovine MsrA inhibitors, retest, confirmation, biochemical, absorbance, HTS; purified bovine MsrA, absorbance read-out; shares compounds with MsrA inh; inhibition, % at 15.5 µM; AID 651822, 2012; 41% of 2,300 active;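 further: coupled to thioredoxin reductase with NADPH and selenocystamine and DMSO as substrate; 0% = vehicle only and 100% = full effect of reference inhibitor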
* hit, by the source's call. Unless noted, no stated cut-off is given here; in the data, active means inhibition above about 4.5%; inactive means the rest.

What do the screens show for `O=C(O)c1ccc(Nc2nc(-c3ccccc3)nc3ccccc23)cc1`?
SKN-1 inh: 16; p-CIP stab down: -13; MsrA inh: 6.0*; MsrA act: -4; MT1-MMP act inh: -2; MsrA conf: 3

Results for CNc1cncc(-c2cccc(NS(C)(=O)=O)c2)n1 ?
SKN-1 inh: -3; MsrA inh: 5.8*; MsrA act: -2; MT1-MMP act inh: -7; MsrA conf: 4

How did O=C(Nc1ccc2nc(-c3ccc4nc[nH]c4c3)[nH]c2c1)c1cccs1 do in these assays?
SKN-1 inh: 9; p-CIP stab down: -9; MsrA inh: 1; MsrA act: -10; MT1-MMP act inh: 19

What do the screens show for `O=[N+]([O-])c1cccc2ccc(/C=C/c3ccc(C(F)(F)F)cc3)nc12`?
SKN-1 inh: 12; p-CIP stab down: 0; MsrA inh: 2; MsrA act: -6; MT1-MMP act inh: -1

What do the screens show for `Nc1ccc(-c2nc3c(Cl)c(N)ccc3[nH]2)cc1`?
SKN-1 inh: 8; p-CIP stab down: -1; MsrA inh: 5.3*; MsrA act: -10; MT1-MMP act inh: 16; MsrA conf: 4

Results for CN(C)c1ccc(C=NCC2(O)CCOC(C)(C)C2)cc1 (stereo not drawn) ?
SKN-1 inh: -7; p-CIP stab down: 2; MsrA inh: 5.2*; MsrA act: -10; MT1-MMP act inh: -2; MsrA conf: 4.8*

What do the screens show for `C[C@H](O)[C@@H]1C(=O)N2CCc3c([nH]c4cccc(-c5ccccc5)c34)[C@@H]2C[C@@H]1N(C)C(=O)OCc1ccccc1`?
MsrA inh: 0

What do the screens show for `COc1ccc(-c2cc(=O)oc3cc(OCC(=O)NCC4CCC(C(=O)O)CC4)ccc23)cc1` (stereo not drawn)?
SKN-1 inh: -1; p-CIP stab down: 1; MsrA inh: 4.9*; MsrA act: 4; MT1-MMP act inh: -4; MsrA conf: 3
